Source: PubChem BioAssay
Rows were chosen to be rich in hits. Some 2% of all compounds tested hit in one or more screens of this group.
TNF necrop inh – inhibitors of TNF-alpha triggered necroptosis, primary screen, cell-based, Jurkat FADD-/-, single concentration | activation (protection from cell death), % at 10 µM | Jurkat FADD-/- TNF necroptosis rescue, ATP luminescence, 24 h; 0 = TNF only, 100 = no-TNF cells | actives 0.068% (n = 220,000);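 active = activation, meaning protection from cell death, of at least 50% relative to plate controls; inactive = activation below 50%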;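 note: necroptosis triggered by 40 ng/mL TNF-alpha added together with compound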
Tb hexokinase – Trypanosoma brucei hexokinase 1 inhibitors, primary screen, biochemical, G6PDH-coupled NADH absorbance, MLSCN library; AID 1430, 2008; actives 0.11% (n = 220,000); inhibition, % at 10 µM; recombinant TbHK1, G6PDH-coupled NADH A340;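 active = inhibition of 50% or more in the single-dose primary screen; inactive = inhibition below 50%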
Lipid droplet – inhibitors of hepatocyte lipid droplet formation, primary screen, imaging, high-throughput imaging, BODIPY stain | AML12 mouse hepatocytes, oleate lipid droplets | actives 0.4% (n = 240,000) | inhibition, % at 6.5 µM;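 active = lipid droplet intensity inhibited by at least 50%, with more than 500 cells counted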
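Assay system: AML12 hepatocytes (mouse); Probe or stimulus: oleic acid at 100 µM to induce lipid droplet formation; Dosing: compound at 6.5 µM only; Schedule: compound with oleate, overnight; Detection: fluorescence imaging, 20x objective, two fields per well; Measure: % inhibition of lipid droplet signal.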
zVAD death inh – inhibitors of zVAD-triggered necroptosis, primary screen, L929 cells | L929 zVAD necroptosis rescue, ATP luminescence, 24 h; with zVAD 60 µM | viability rescue, % at 10 µM | actives 0.38% (n = 220,000) | AID 1377, 2008;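 active = activation, scaled between plate controls, above about 75%, limit read from the data; inactive = activation under that limit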;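 note: 0% = zVAD with DMSO and 100% = DMSO alone without zVAD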
PfM18AAP inh – PfM18AAP inhibitors, malaria aminopeptidase, primary screen, biochemical, QFRET, recombinant enzyme | M18 aspartyl aminopeptidase (Plasmodium falciparum 3D7) | H-Glu-NHMec fluorogenic cleavage | inhibition, % at 7.35 µM | actives 1.2% (n = 290,000) | AID 1822, 2009;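 active = inhibition above the campaign mean inhibition over all tested compounds plus 3 SD, cut at about 28% in these data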;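 note: 0% = plate median of test compound wells and 100% = 2 mM ZnCl2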
RBBP9 inhibitor – human RBBP9 inhibitors, primary screen, biochemical, fluorescence polarization, FP-Rh probe, HTS | Serine hydrolase RBBP9 (Homo sapiens), O75884 | recombinant RBBP9 | inhibition, % at 7.94 µM | actives 0.2% (n = 220,000) | AID 1515, 2009;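 active = inhibition above the campaign mean of all tested compounds plus 3 SD, cut at about 14% in these data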;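 note: plate controls were DMSO wells with RBBP9 for no effect and wells lacking RBBP9 protein for full effect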
Target sequence (O75884 whole entry, looked up): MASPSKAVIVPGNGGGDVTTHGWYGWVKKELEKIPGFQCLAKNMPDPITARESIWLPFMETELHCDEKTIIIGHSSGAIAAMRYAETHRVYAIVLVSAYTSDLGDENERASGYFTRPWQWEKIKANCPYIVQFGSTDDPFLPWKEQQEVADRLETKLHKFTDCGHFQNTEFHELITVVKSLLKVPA
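Measured by: FP readout at 525/598 nm; material: recombinant human RBBP9; also added: Serine-hydrolase probe FP-Rh, 375 nM pre-mixing; medium: Tris buffer pH 8.0, NaCl, Pluronic; replication: one well per compound; doses: one concentration, 7.94 µM nominal, 0.794% DMSO; timing: preincubation 30 min plus labeling 45 min at 25 °C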
RBBP9 inh conf – human RBBP9 inhibitors, retest, confirmation, biochemical, fluorescence polarization, FP-Rh probe, triplicate | shares compounds with RBBP9 inhibitor | inhibition, % at 7.94 µM | actives 36% (n = 410) | recombinant RBBP9;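 active = inhibition above the hit cutoff derived for the primary screen, cut at about 15% in these data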;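 note: 0% = RBBP9 with DMSO and 100% = wells lacking RBBP9 protein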
* = called active by the depositor; ? = inconclusive; nt = no result shown.

SMILES	TNF necrop inh	Tb hexokinase	Lipid droplet	zVAD death inh	PfM18AAP inh	RBBP9 inhibitor	RBBP9 inh conf
CCC[N+]1(CC#CC(O)(c2ccccc2)C2CCCCC2)CCCCC1 (stereo unspecified)	1	-4	6	0	9	15*	39*
Cc1ccccc1C(C(=O)NC1CCCC1)N(C(=O)CNC(=O)c1ccco1)c1cccnc1 (stereo unspecified)	-1	-2	-5	6	2	-3	nt
Cc1ccc(C(=O)CSc2nnc(-c3cccs3)n2C)o1	0	-8	nt	0	-6	-7	nt
CCCCCc1ccc(OCCCC[n+]2ccccc2)c(CCCCC)c1	-13	11	-4	2	-4	-1	nt
CCOc1ccc(S(=O)(=O)Nc2cc(Sc3ncn[nH]3)c3oc(=O)sc3c2)cc1	0	19	nt	2	29*	22*	20*
COCCCNc1c2c3c(cccc3[nH]c1=O)C(=O)c1ccccc1-2	-8	-15	nt	5	3	49*	80*
CCCCCN1CC(=O)N2C(C)c3[nH]c4ccccc4c3C[C@H]2C1=O (stereo partly specified)	nt	nt	0	nt	2	nt	nt
COc1ccc(OC)c(NC(=O)Nc2nnc(N3CCCCC3C)s2)c1 (stereo unspecified)	2	-15	16	2	2	3	nt
O=C(Nc1ccccc1N1CCOCC1)c1cc(Br)c(Br)s1	0	-2	-4	0	0	-7	nt
O=C(NN1C(=O)/C(=C/C=C/c2ccco2)SC1=S)c1ccccc1O	-5	63*	9	0	18	23*	15*
CCOC(=O)C1(Cc2cccc(F)c2)CCN(Cc2ccc(COC)o2)CC1	1	-2	-2	0	0	-6	nt
COC(=O)Nc1ccc2c(c1)ncn2C1CCCCC1	1	0	nt	59	1	-9	nt
O=C(Cc1ccccc1)NNS(=O)(=O)c1ccccc1[N+](=O)[O-]	nt	nt	-2	nt	2	nt	nt
Cc1cccc2c(N=O)c(O)[nH]c12	-2	-11	-8	-1	0	24*	53*
O=C(CSc1nc(-c2ccccc2)cc(=O)[nH]1)N1CCc2ccccc21	-2	1	4	-1	-5	16*	0
O=C(NCCc1cccs1)C(c1ccccc1)c1ccccc1	nt	nt	-34	nt	8	nt	nt
CCc1ccc(OC(=O)c2cccnc2)cc1	nt	nt	-4	nt	-13	nt	nt
COc1ccc(N/C=C2\CCc3ccccc3C2=O)cc1	-2	2	26	15	37*	18*	13
Cc1cc(O)ccc1N=Cc1c(C(F)(F)F)[nH][nH]c1=O	-6	3	16	0	20	39*	14
Cc1cc(O)ccc1Nc1nc2ccccc2nc1Nc1ccc(O)cc1C	-3	-20	nt	6	-6	21*	11
COc1cccc(-c2nc(NCc3ccco3)c3ccccc3n2)c1O	0	-30	3	0	-14	-11	nt
COc1ccccc1CC(=O)NC1CCCCCC1	nt	nt	nt	nt	2	nt	nt
CCONC(=NC)c1nonc1N	1	0	6	1	1	-9	nt
Cc1cc(OCC(=O)N2CCc3ccccc3C2)c(C)cc1Br	nt	nt	nt	nt	2	nt	nt
COC(=O)c1ccc(N2C(=O)CC(N3CCN(c4ccccc4)CC3)C2=O)cc1 (stereo unspecified)	2	1	nt	3	13	21*	10
SMILES	TNF necrop inh	Tb hexokinase	Lipid droplet	zVAD death inh	PfM18AAP inh	RBBP9 inhibitor	RBBP9 inh conf
O=C(O)CSc1nc2ccccc2s1	1	-4	2	-1	-9	-10	nt
CC(C)=NOC(=O)c1c(C)noc1-c1snnc1C	4	0	4	1	-10	18*	4
CCC(C)(c1nnnn1-c1c(C)cccc1C)N(N=O)c1ccccc1Cl (stereo unspecified)	1	4	-28	0	-6	-9	nt
Cc1nnc(Sc2cc(NCCO)c([N+](=O)[O-])c3nonc23)s1	-18	-11	27	2	-43	18*	24*
COC(=O)COc1ccc2c(=O)c(-c3ccccc3OC)coc2c1	-1	-10	9	6	0	19*	7
C/C(=N\Nc1cccc(C(F)(F)F)c1)c1ccc(O)cc1	-1	-5	4	3	-6	6	nt
Cc1cc[n+](CC(=O)Nc2cc(C(F)(F)F)ccc2Cl)cc1	-3	6	nt	0	-14	18*	4
O=C(CSc1n[nH]c(-c2cccs2)n1)N1CCCc2ccccc21	-2	0	nt	0	6	-3	nt
CCN(CC)c1ccc(NC(=O)c2ccc3c(c2)c(C)c(C)n3C)cc1	-2	-2	71*	50	4	30*	28*
CN(CC(=O)NCCc1ccccc1)S(=O)(=O)c1ccc(Br)cc1	-2	3	nt	0	7	15*	-1
CC1Cc2cc(/C(O)=C3/C(=O)C(=O)N(CCCn4ccnc4)C3c3ccncc3)ccc2O1 (stereo unspecified)	-2	-22	nt	0	1	14*	4
Cc1sc(NC(=O)c2ccco2)c(C(Nc2ccccn2)c2ccccc2)c1C (stereo unspecified)	4	-11	?	0	2	21*	-2
C=CCOCCN(CC)CC	-1	-6	5	0	-2	4	nt
CCC(=O)NC1=C(Cl)C(=O)C(NC(=O)CC)=C(Cl)C1=O	-32	-24	-2	37	-38	59*	65*
COc1ccc2c(c1)CC(C1(O)C(=O)Nc3ccccc31)C2=O (stereo unspecified)	-2	-4	nt	0	-6	19*	2
NC1=NC(=O)CC(C(=O)NCc2ccccc2)S1 (stereo unspecified)	-1	-7	-7	1	-22	14*	9
Cc1ccc(S(=O)(=O)c2cc3c(=O)n4cccc(C)c4nc3n(Cc3ccncc3)c2=N)cc1	nt	nt	11	nt	-10	nt	nt
CCn1c(CSc2nccn2C)nc2cc(C(=O)O)ccc21	-2	0	nt	0	13	15*	17*
